This is a sample that favours compounds with a hit; in the whole collection about 2.2% have one here.
Ba/F3 V617F tox = loss of viability in JAK2V617F-driven Ba/F3 cells; inhibition, % at 5.6 µM; AID 1446; hit rate 1.1% among 220,000; Ba/F3 EpoR-JAK2V617F viability, ATP luminescence;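 active = inhibition above the campaign mean plus 3 SD over all tested compounds, cut at about 24% in these data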;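 also: cytokine-independent growth of Ba/F3 cells driven by EpoR plus mutant JAK2; 0% = DMSO-treated cells and 100% = JAK inhibitor I control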
bCat nuc transl = beta-catenin nuclear translocation modulation; nuclear translocation activity, % at 5 µM; hit rate 0.3% among 190,000; HeLa beta-catenin nuclear translocation, immunofluorescence imaging; AID 1665;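 active = nuclear translocation activity above 50% at 5 µM, with a well cell count of 50 or more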;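 also: per-cell ratio of nuclear to cytoplasmic median beta-catenin stain intensity; plate controls were DMSO negative control for no effect and GSK-3 inhibitor IX positive control for full effect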
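test system = HeLa cells, endogenous beta-catenin | dosing = single 5 µM dose plus 0.02–20 µM confirmation series | times = compound treatment 24 h, 37°C, 5% CO2 | technique = beta-catenin immunofluorescence imaging with DAPI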
APP transl inh = APP translation inhibition | hit rate 0.82% among 190,000 | inhibition, % at 2 µM | SH-SY5Y APP 5'UTR-luciferase reporter, luminescence | AID 1285;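 active = inhibition above a set limit, derived from the sample mean plus 3 SD, cut at about 45% in these data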
IEC-6 tox = IEC-6 cytotoxicity, counter-screen for KLF5 inhibitors. luminescence viability. inhibition, % at 5 µM. hit rate 0.78% among 290,000. AID 1825; in the data active = inhibition above about 22%;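 also: 0% = plate median of test compound wells and 100% = cytotoxic reference compound wells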
BaF3 tox = counter-screen for JAK2V617F inhibitors: parental Ba/F3 viability inhibitors | hit rate 1.1% among 220,000 | CellTiter-Glo ATP luminescence | inhibition, % at 5.6 µM | AID 1486;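 active = inhibition above a per-campaign cutoff, the mean inhibition of all tested compounds plus 3 SD, cut at about 27% in these data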;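 also: 0% = DMSO wells and 100% = JAK Inhibitor I control wells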
MT stabilize HCS = stabilizes microtubules in HeLa cells; HeLa tubulin immunostaining HCS, 24 h; share of cells brighter than vehicle mean+2SD; % tubulin-high responders, % at 10 µM; hit rate 0.83% among 200,000;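 active = plate Z-score above 3 for both tubulin-high and condensed-nucleus cell shares, with cell loss under 80%, at 10 µM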;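 also: anti alpha tubulin signal scored within the nucleus-defined area of each cell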
Numbers without * were called inactive; nt = no result shown.

SMILES | Ba/F3 V617F tox | bCat nuc transl | APP transl inh | IEC-6 tox | BaF3 tox | MT stabilize HCS
CCc1n[nH]c(CCN)n1 | -1 | -5 | nt | -7 | 0 | nt
C[C@@H]1O[C@@H](O[C@H]2C[C@@H](O)[C@]3(CO)[C@H]4[C@H](O)C[C@]5(C)[C@@H](C6=CC(=O)OC6)CC[C@]5(O)[C@@H]4CC[C@]3(O)C2)[C@H](O)[C@H](O)[C@H]1O | -2 | 14 | 96* | 0 | 6 | 13
Cc1cc(C)cc(N2C(=O)NC(=O)/C(=C\C=C\c3ccco3)C2=O)c1 | 1 | -2 | 46* | -6 | 5 | 4
COC(=O)[C@@H]1[C@@H](C(=O)OC)C2(c3ccccc3-c3ccccc32)N(c2ccc(Cl)cc2)N1C#N | 4 | -5 | -3 | 4 | 1 | 4
C[C@]12CCC3C(CC[C@H]4C[C@H](N)CC[C@]34C)C1CC[C@H]2O (some centres undefined) | nt | nt | nt | -8 | nt | nt
O=C(CCn1nc(-c2ccc(Cl)cc2)ccc1=O)N1CCC2(CC1)OCCO2 | 1 | -2 | -13 | -8 | 12 | 3
O=C(Cn1cnc2ccccc2c1=O)NCC(=O)N1CCC2(CC1)OCCO2 | 0 | -1 | -5 | 0 | 37* | 3
C[C@H]1O[C@@H](O[C@H]2[C@@H](O)C[C@H](O[C@H]3[C@@H](O)C[C@H](O[C@H]4CC[C@@]5(C)[C@H](CC[C@@H]6[C@@H]5CC[C@]5(C)[C@@H](C7=CC(=O)OC7)CC[C@]65O)C4)O[C@@H]3C)O[C@@H]2C)C[C@H](O)[C@@H]1O | -1 | 10 | 94* | 5 | 6 | 6
COc1ccc2c(c1OC)C(=O)OC2c1c(O)n(C2CCCCC2)c(=O)[nH]c1=O (centres undefined) | -3 | 0 | -6 | -4 | 5 | 1
Cc1ccc(NP(=O)(Oc2ccccc2F)Oc2ccccc2F)cc1 | -2 | 0 | 0 | -7 | 66* | 3
O=[N+]([O-])c1cc(Cl)c(O)c(-[n+]2c(-c3ccccc3)cc(-c3ccccc3)cc2-c2ccccc2)c1 | nt | nt | nt | -8 | nt | nt
COc1ccc(C(C)=O)cc1CC(C(=O)c1ccc(F)cc1)N(C)C (centres undefined) | 1 | 4 | -5 | -4 | 40* | 2
CCOc1ccc(Cl)cc1CNCCc1ccccc1F | 29* | 0 | nt | 0 | 63* | nt
Cc1nc2cc(C(=O)N3CCC4(CC3)OCCO4)ccc2n1-c1ccc(Br)cc1 | -1 | 1 | 3 | -7 | 2 | 4
CC1(C)OC(c2ccccc2)=C/C(=C/C=C2C(=O)NC(=S)NC2=O)O1 | -2 | 43 | -11 | -7 | 42* | 6
CN1/C(=C\C=C2C(=O)NC(=S)NC2=O)C(C)(C)c2ccccc21 | -1 | 0 | 19 | -7 | 1 | 5
Brc1ccc(CN2CCNCC2)s1 | -1 | nt | 12 | -1 | 1 | 2
O=C1NC(=O)C(CCc2ccncc2)(CCc2ccccn2)C(=O)N1c1ccc(Br)cc1 (centres undefined) | -1 | 1 | -9 | -2 | 6 | 17*
CN(C)c1ccc(-[n+]2c(-c3ccccc3)cc(-c3ccccc3)cc2-c2ccccc2)cc1 | 101* | 4 | 45 | 71* | 94* | 3
COc1ccc(CC(C)NCCc2ccc(OC)c(OC)c2)cc1 (centres undefined) | nt | nt | nt | 2 | nt | nt
CCn1c(=O)n(CC)c2cc([N+](=O)[O-])c(N3CCNCC3)cc21 | 2 | 1 | -13 | 1 | 3 | 3
OCC[n+]1c2ccccc2nc2ccc(N3CCOCC3)cc21 | 19 | -2 | nt | 8 | 31* | nt
O=C(c1ccc2c(c1)ncn2-c1ccc(F)cc1F)N1CCC2(CC1)OCCO2 | 1 | 0 | 0 | 0 | 7 | 21*
COc1ccc2oc3c(c2c1)NC(=O)CN=C3c1ccccc1 | -5 | -2 | -20 | 5 | 1 | 3
CC1=CC(=C2C(=O)NC(=S)NC2=O)C=C(C(F)(F)F)N1CCc1ccccc1 | -1 | 3 | 92* | -4 | 8 | 25*
SMILES | Ba/F3 V617F tox | bCat nuc transl | APP transl inh | IEC-6 tox | BaF3 tox | MT stabilize HCS
COc1ccc(CCNCc2ccccc2F)cc1OC | -4 | -1 | 37 | 1 | 2 | 4
O=C(c1ccc(N2CCCCCC2)c([N+](=O)[O-])c1)N1CCC2(CC1)OCCO2 | 1 | -2 | 4 | 1 | 9 | nt
O=C(NC1(C(F)(F)F)Oc2ccc(Cl)cc2O1)N1CCC2(CC1)OCCO2 (centres undefined) | 44* | 4 | 48* | 4 | 20 | 3
CCOc1ccc(Br)c(C2(O)CC(C)N(C)CC2C)c1 (centres undefined) | -1 | nt | -1 | -4 | 1 | 4
COc1ccc(-n2c(C)nc3cc(C(=O)N4CCC5(CC4)OCCO5)ccc32)cc1 | -4 | 0 | 0 | 2 | 1 | 24*
CC1=NN(Cc2c[nH]c3ccccc23)C(C)(C)C1 | -2 | 1 | -2 | 5 | 0 | 2
COc1ccc(C(=O)C(Cc2ccccc2)N(C)C)cc1 (centres undefined) | 35* | 1 | -7 | 0 | 36* | 4
COc1ccc(C(C)=O)cc1CC(C(=O)c1ccc(C)c(C)c1)N(C)C (centres undefined) | -4 | 0 | 12 | 2 | 3 | 1
CCc1ccc(NP(=O)(Oc2ccccc2F)Oc2ccccc2F)cc1 | 0 | 4 | -4 | -1 | -1 | 3
CC(=O)c1c(C)n(CCCOC(C)C)c2ccc(O)cc12 | 1 | -1 | -32 | 15 | 2 | 2
C[C@H]1O[C@@H](OC2CC[C@]3(C=O)[C@H]4CC[C@]5(C)[C@@H](C6=CC(=O)OC6)CC[C@]5(O)[C@@H]4CC[C@]3(O)C2)CC2OC(C)(C)OC21 (some centres undefined) | nt | nt | nt | -5 | nt | nt
c1ccc2sc(C3CCNCC3)nc2c1 | nt | nt | nt | -6 | nt | nt
CN(C)C(=O)Oc1ccc2c(c1)O/C(=C\c1cccc(Cl)c1)C2=O | nt | nt | nt | 1 | nt | nt
COC(=O)CSC1=NP(=S)(SCC(=O)OC)N2CCCC2=C1C#N (centres undefined) | 0 | 4 | 0 | -3 | 78* | 3
O=C1NC(=S)NC(=O)C1=Cc1cccc2cc3ccccc3cc12 | -1 | 58* | nt | -5 | -3 | nt
CC1=CC(=C2C(=O)NC(=S)NC2=O)C=C(C(F)(F)F)N1Cc1ccccc1 | 5 | 24 | 90* | 9 | 14 | 15*
CN[C@H]1C[C@H]2O[C@@](C)([C@H]1OC)n1c3ccccc3c3c4c(c5c6ccccc6n2c5c31)C(=O)NC4 | nt | nt | 95* | nt | nt | 12
CN(C)c1ccc(C=C2C(=O)NC(=S)NC2=O)cc1[N+](=O)[O-] | 1 | 1 | -1 | -7 | 8 | 4
CC1=CC(=C2C(=O)NC(=O)NC2=O)C=C(C(F)(F)F)N1Cc1ccccc1 | 3 | 2 | -1 | 2 | 5 | 32
COC(=O)C(O)(c1ccc(NC(=O)c2cccs2)cc1)C(F)(F)F (centres undefined) | -2 | 1 | nt | -3 | 4 | nt
O=c1[nH]sc2cc(F)ccc12 | 28* | 1 | 6 | 1 | -1 | 4
Cc1nc2cc(-c3ccc(Cl)cc3)nn2c(C)c1CCC(=O)N1CCC2(CC1)OCCO2 | 0 | nt | 50* | 0 | 4 | 3

Source: PubChem
